Insulin prom inh: TRM-6 insulin promoter activity inhibition | 130,000 tested, 0.9% active | AID 1273 | inhibition, % at 2 µM | TRM-6 cells (human fetal islet line), insulin promoter-eGFP reporter, imaging; reporter expression induced with tamoxifen;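 active means inhibition above the mean plus 3 SD, with well images judged a real hit on visual review, cut at about 60% in these data, passing the limit was not always enough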
Autophagy mod: autophagy modulation, high-content screen; MEF GFP-LC3 puncta imaging; test concentration mostly 10 µM; calls only at 10 µM (by protocol); 190,000 tested, 0.98% active; AID 463193;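 active means percentage of spot-positive cells more than 3 SD above its plate mean, without a fluorescence outlier flag or 80% toxicity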;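 further: spot-positive cell cutoff set from DMSO-treated cells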
Arbovirus anti: blocks arbovirus infection; arbovirus infection cell-based antiviral screen; inhibition, % at 10 µM; 200,000 tested, 0.37% active; AID 1251; in the data active means inhibition above about 30%
PKD1 kinase inh: blocks activity of human protein kinase D1; inhibition, % (concentration not given with the values); 200,000 tested, 0.056% active; Q15139; AID 797; PKD1 kinase fluorescence polarization assay; in the data active means inhibition above about 50%
RBBP9 inhibitor: blocks human serine hydrolase RBBP9. O75884. recombinant RBBP9, FP-Rh probe fluorescence polarization. inhibition, % at 7.94 µM. 220,000 tested, 0.2% active. AID 1515;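 active means inhibition above the campaign mean of all tested compounds plus 3 SD, cut at about 14% in these data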;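 further: plate controls were DMSO wells with RBBP9 for no effect and wells lacking RBBP9 protein for full effect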
Target sequence (O75884 whole entry, looked up): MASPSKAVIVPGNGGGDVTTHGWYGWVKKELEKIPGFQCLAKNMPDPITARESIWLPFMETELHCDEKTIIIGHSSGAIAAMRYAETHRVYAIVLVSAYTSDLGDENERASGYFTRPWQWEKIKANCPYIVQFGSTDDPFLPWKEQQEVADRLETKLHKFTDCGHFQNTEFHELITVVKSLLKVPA
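Assay system: recombinant human RBBP9; Reagent: Serine-hydrolase probe FP-Rh, 375 nM pre-mixing; Doses: 7.94 µM single dose, 0.794% DMSO; Incubation: 30 min then 45 min, 25 °C; Detection: fluorescence polarization (mP), excitation 525 nm, emission 598 nm; Evaluation: percent inhibition from mP, scaled between DMSO and no-protein wells.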
Ins promoter up: MIN6 insulin promoter up-regulation; MIN6 insulin promoter-GFP reporter, high-content imaging; stronger effect = higher value; z-score at 5 µM; 190,000 tested, 0.3% active; AID 1625;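 active means z-score above 3 at 5 µM with at least 500 cells counted in the well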
Starred values were filed as active, the others as inactive; i = inactive; u = inconclusive; x = no result shown; + = active, no number. Compounds with a hit are over-represented: about 2.1% of the library has one in this group of screens.

SMILES	Insulin prom inh	Autophagy mod	Arbovirus anti	PKD1 kinase inh	RBBP9 inhibitor	Ins promoter up
O=C(c1cc2ccccc2o1)N1CCC(N2CCC(C(=O)N3CCCC3)CC2)CC1	x	i	12	-2	-6	-0.25
Cc1cccc(C(=O)N2CCCCCC2)c1	0	i	8	6	1	-0.51
COC(=O)[C@@]1(Cc2ccccc2)[C@H]2c3cc(C(=O)N4CCCC4)n(CCSCCO)c3C[C@H]2CN1C(=O)c1ccccc1	25	+	2	-17	-9	-1.4
CCCCNc1nc2ccccc2[nH]1	100*	i	6	0	-8	-0.08
CC(C)(C)C(=O)Cn1ncc(Cl)c(Cl)c1=O	i	+	-29	-4	-6	u
N=C1C(c2nc3ccccc3s2)=C(O)CN1Cc1ccco1	49	+	-10	2	-6	0.55
CCCCN(CC)C(=O)CSc1nc2c(sc(=S)n2-c2ccc(OCC)cc2)c(=O)[nH]1	x	i	47*	-10	-10	-1.4
Clc1ccc(Nc2ncn[nH]2)c(Cl)c1	66*	i	2	-2	4	-0.02
COc1ccccc1-c1cc(C(=O)N2CCc3ccccc3C2)c2ccccc2n1	7	i	42*	4	-8	-0.27
CCOC(=O)N1N=C(c2ccc(OC)cc2)CC1(O)C(F)(F)F (stereo not given)	x	i	-6	2	-18	-0.39
O=C(c1cc(Cl)cc(Cl)c1)N1CCOCC1	87*	i	-3	-5	2	-0.07
Cc1cc(C)nc(N/N=C/C2=C(N3CCOCC3)C(=C/c3ccccc3)/CC2)n1	-50	i	1	-9	-6	-0.73
Cc1nc(S(=O)(=O)Cc2ccccc2Cl)nc2c1CCC2	73*	i	-4	5	-1	0.71
CC(C)CC(=O)Nc1ccc2c(c1)OCO2	x	+	1	-6	-12	0.5
CC(CCc1ccccc1)NC(=O)CSc1ccccc1 (stereo not given)	-11	+	0	-9	-6	0.02
CCn1cc(C(=O)NCCN(C)CCc2ccccc2)c(=O)c2cc(S(=O)(=O)N(C)C)ccc21	-11	i	-3	-4	-3	3.9*
CCC(C)NS(=O)(=O)c1ccc(NC(C)=O)cc1 (stereo not given)	60	i	5	4	-1	x
Cc1nn(C)c(C)c1CNC(=O)/C=C/c1ccccc1F	71*	i	0	-6	-5	0.06
CCC1(C)OC(=O)N(CCCn2ccnc2C)C1(C)O (stereo not given)	3	i	3	-4	-11	-0.67
Cc1ccc(NC(=O)CN(C)C(=O)COc2c(Cl)cc(Cl)c3ccc(C)nc23)cc1	x	i	-4	-5	-7	0.4
COc1cc(-c2cc(C(=O)Nc3ccc(S(=O)(=O)NCc4ccco4)cc3)c3ccccc3n2)cc(OC)c1OC	-4	+	-6	-6	-55	-0.96
CC[C@@H](C)[C@H](NC(=O)OC(C)(C)C)c1nnc(S(=O)(=O)Cc2cc(C)ccc2C)o1	72*	i	-45	-10	-6	0.58
CC(C)NC(=O)CC(=O)N/N=C/c1ccc(Br)cc1	x	i	0	-1	-2	0.1
Cc1cc(C)c2oc(-c3ccc(Cl)c(NC(=O)c4ccc(C#N)cc4F)c3)nc2c1	29	+	-2	-7	-2	0.23
CN(C)CCOC(=O)c1ccc2[nH]c3c(c2c1)CSCC3	x	x	x	x	-7	-1.1
SMILES	Insulin prom inh	Autophagy mod	Arbovirus anti	PKD1 kinase inh	RBBP9 inhibitor	Ins promoter up
N#C/C(=C/c1ccc(N2CCOCC2)o1)c1nc2ccccc2[nH]1	i	u	-19	-20	-8	x
Cc1cc(C)n(CC(O)COc2ccccc2[N+](=O)[O-])n1 (stereo not given)	x	i	7	7	-6	0.34
Cc1ccc(NC(=O)/C(C#N)=C(\N)C(Cl)(Cl)Cl)nc1	-50	+	-3	2	-8	-0.09
N#Cc1c(NC(=O)CSc2n[nH]c(N)n2)oc(-c2ccccc2)c1-c1ccccc1	35	i	-12	-4	-2	x
Cc1[nH]c2ccccc2c1CCC(N)=O	x	i	3	-6	7	0.15
O=C(CSc1nnc(-c2ccccc2)n1-c1ccccc1)N1c2ccccc2Sc2ccccc21	x	i	-12	-24	1	1.8
O=C1CN(c2nc(-c3ccccc3)c3cc(Cl)ccc3n2)c2ccccc2N1	x	+	-3	1	3	0.57
Cc1c(Nc2ncnc3c2cnn3-c2ccccc2)c(=O)n(-c2ccccc2)n1C	10	i	1	-1	-4	0.52
Cc1ccc(S(=O)(=O)/C(C#N)=C/c2c(N3CCC(C(N)=O)CC3)nc3c(C)cccn3c2=O)cc1	22	i	3	-5	-6	1.2
C=CCOc1ccc(/C(O)=C2\C(=O)C(=O)N(CCN(C)C)C2c2cccs2)cc1 (stereo not given)	x	+	-1	19	1	0.32
N#Cc1ccc(C(=O)Nc2cccc3ncccc23)c(F)c1	u	i	1	1	-4	0.86
Cc1ccnc(N2C(=O)c3cccc4c([N+](=O)[O-])ccc(c34)C2=O)c1	x	i	-40	-11	-4	3.1*
CCOC(=O)c1c(-c2ccccc2)csc1NC(=S)N(CC)CC	x	i	37*	0	-3	-0.36
O=C(CSc1nnc(CCc2nc3ccccc3[nH]2)n1-c1ccccc1)NCc1ccco1	-42	+	7	-15	0	0.65
Cc1cc(N2C(=O)c3ccccc3C2=O)n(C)n1	x	x	x	x	-8	3.8*
O=C1N/C(=C/c2ccc(Br)s2)C(=O)N1c1ccccc1	x	+	-14	5	-6	-0.35
O=C(Nc1nc2ccccc2s1)c1cc(-c2ccccc2)nn1-c1ccccc1	23	i	49*	-6	-5	-0.01
CCc1ccccc1NC(=O)CC1CS(=O)(=O)CC1CC(=O)Nc1ccccc1CC (stereo not given)	-46	i	0	9	-2	-0.14
CCC1=Nc2cc(C(=O)NCCCOC(C)C)ccc2Sc2ccccc21	-110	+	-8	-3	-2	1.4
CCN1C(=O)/C(=C/c2ccc(N3CCCC3)cc2)NC1=S	-252	+	4	-3	-5	16*
c1cncc(-c2nn3c(Cn4cnc5ccccc54)nnc3s2)c1	24	i	5	-6	-3	0.03
COc1ccc(F)cc1C(=O)C1CCCN(C(=O)CSc2ccccn2)C1 (stereo not given)	x	i	35*	-8	-2	-0.8
Cc1ccc(CNC(=O)CSCc2ccccc2)cc1	x	+	2	-2	-7	-0.07
Cc1ccc(-c2nc(C=Nc3ccc(O)cc3)c(O)o2)cc1	x	i	-16	1	0	0.23
COc1cc(/C=C(\C#N)c2nc3ccc(C)cc3[nH]2)cc([N+](=O)[O-])c1O	x	i	44*	3	-1	-0.71
